The source made the active and inactive calls. The rule behind the calls is not given here.
Columns and labels:
DU-145 [1] = assay: Induction of apoptosis in human DU145 cells assessed as PARP activation at 100 uM by ELISA; format: functional, cell-based
DU-145 [2] = assay: Cytotoxicity against human DU145 cells after 72 hrs by XTT assay; format: functional, cell-based; conditions: DU-145, 24 h, in the assay text read “after 24 hrs” for “after 72 hrs”
DU-145 [3] = assay: Increase of intracellular hydrogen peroxide and or peroxide in human DU145 cells at 50 uM after 24 hrs by DCFH-DA assay relative to control; format: functional
In short: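 DU145 cells (1 × 10^4 per well) treated with 1, 10 or 50 µM for 6–24 h, then loaded with 10 µM DCFH-DA in serum-free medium for 30 min at 37 °C in the dark. DCF fluorescence read by spectrofluorimeter (ex 495, em 530 nm) within 15 min; five experiments.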

DU-145 [4] = assay: Cytotoxicity against human DU145 cells at 100 uM after 72 hrs by XTT assay; format: functional, cell-based
In short: (§1)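 Prostate cancer cells in RPMI-1640 with 10% FBS, 37 °C, 5% CO2, grown to 70–80% confluence and treated at 0.1–100 µM for 24, 48 and 72 h. XTT labeling for 4 h at 37 °C, absorbance 450 nm (reference 650 nm) against control wells. IC50 derived from the mean of eight wells; taxol and cisplatin served as positive controls.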

DU-145 [5] = assay: Antiproliferative activity in human DU145 cells at 10 uM after 24 hrs by XTT assay in the presence of Ac-DEVD-CMK; format: functional, cell-based
In short: (§2)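 DU145 cells pretreated 60 min with 50 µM Ac-DEVD-CMK or 50 µM Ac-LEHD-CMK, then exposed to 10 µM compound for 24 h (vehicle 1% DMSO in water). Proliferation read by XTT: labeling mixture added for 4 h at 37 °C, OD 450 nm (reference 650 nm) versus control wells; mean ± SE of three experiments.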

DU-145 [6] = assay: Cell cycle arrest in human DU145 cells assessed as accumulation of cells at sub-G1 phase after 24 hrs using propidium iodide stain by flow cytometry; format: functional, cell-based
In short: (§3)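 DU145 cells treated with 1, 5, 10 or 100 µM for 24 or 72 h; vehicle 1% DMSO in water. Adherent and floating cells pooled, fixed in PBS-MeOH (1:2) at 4 °C for at least 18 h, then stained 30 min at room temperature in the dark with propidium iodide 50 µg/mL plus RNase A 50 µg/mL. Flow cytometry, excitation 488 nm, emission above 580 nm, doublets gated out. Sub-G1 region taken as DNA damage; at least three runs.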

DU-145 [7] = assay: Increase in the ratio of cytochrome C concentration from cytosol to mitochondria in human DU145 cells at 100 uM after 24 hrs by ELISA; format: functional, cell-based
In short: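 DU145 cells given 100 µM or DMSO vehicle for 6–24 h at 37 °C. Cytosolic fraction released with digitonin buffer on ice for 5 min; mitochondrial fraction taken by Triton/deoxycholate/SDS lysis and a 10000g spin. Cytochrome c in each fraction measured by ELISA and expressed as a cytosol/mitochondria ratio; three experiments, ANOVA with Dunnett's test.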

DU-145 [8] = assay: Cell cycle arrest in human DU145 cells assessed as accumulation of cells at G1 phase at 10 uM after 24 hrs using propidium iodide stain by flow cytometry; format: functional; in short: as §3
DU-145 [9] = assay: Cell cycle arrest in human DU145 cells assessed as accumulation of cells at S phase at 100 uM after 24 hrs using propidium iodide stain by flow cytometry; format: functional; in short: as §3
DU-145 [10] = assay: Cell cycle arrest in human DU145 cells assessed as accumulation of cells at S phase at 1 uM after 24 hrs using propidium iodide stain by flow cytometry; format: functional; in short: as §3
DU-145 [11] = assay: Induction of apoptosis in human DU145 cells assessed as caspase9 activation by ELISA; format: functional, cell-based; conditions: TDE = time-dependent effect
In short: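 DU145 cells treated with 10 µM for 1, 3, 6, 12 and 24 h and lysed. Lysate (60 µg) incubated with Ac-DEVD-pNA or Ac-LEHD-pNA in PIPES buffer pH 7.2 at 37 °C for 1 h in the dark. pNA release read at 405 nm and expressed as percent change against untreated control.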

DU-145 [12] = assay: Cell cycle arrest in human DU145 cells assessed as accumulation of cells at G2/M phase at 10 uM after 24 hrs using propidium iodide stain by flow cytometry; format: functional; in short: as §3
LNCaP = assay: Cytotoxicity against human LNCAP cells after 72 hrs by XTT assay; format: functional, cell-based; conditions: 24 h, in the assay text read “after 24 hrs” for “after 72 hrs”; in short: as §1
DU-145 [13] = assay: Induction of apoptosis in human DU145 cells assessed as formation of granulation of nucleus after 24 hrs by Hoechst 33342 stainig; format: functional, cell-based
In short: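 DU145 cells exposed to 1 and 100 µM for 24 h, vehicle 1% DMSO. Fixed in 3.7% paraformaldehyde, stained with Hoechst 33342 (5 µg/mL) at 37 °C for 1 h and examined by fluorescence microscopy. Cells with reduced nuclear size, chromatin condensation or nuclear fragmentation scored as apoptotic.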

DU-145 [14] = assay: Cell cycle arrest in human DU145 cells assessed as accumulation of cells at S phase at 1 uM after 72 hrs using propidium iodide stain by flow cytometry; format: functional; in short: as §3
DU-145 [15] = assay: Cytotoxicity against human DU145 cells at 100 uM after 72 hrs by Trypan blue dye exclusion test; format: functional, cell-based
In short: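 DU145 cells (1 × 10^5 per 60 mm dish) treated the following day with 1–100 µM for 24, 48 and 72 h. Cells harvested, washed twice with PBS and stained with trypan blue; unstained viable cells counted by microscope with a hemocytometer. Mean ± SE.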

DU-145 [16] = assay: Cell cycle arrest in human DU145 cells assessed as accumulation of cells at G2/M phase at 1 uM after 72 hrs using propidium iodide stain by flow cytometry; format: functional; in short: as §3
DU-145 [17] = assay: Cell cycle arrest in human DU145 cells assessed as accumulation of cells at G1 phase at 1 uM after 24 hrs using propidium iodide stain by flow cytometry; format: functional; in short: as §3
DU-145 [18] = assay: Cell cycle arrest in human DU145 cells assessed as accumulation of cells at sub-G1 phase at 5 uM after 24 hrs using propidium iodide stain by flow cytometry; format: functional; in short: as §3
DU-145 [19] = assay: Cell cycle arrest in human DU145 cells assessed as accumulation of cells at S phase at 10 uM after 24 hrs using propidium iodide stain by flow cytometry; format: functional; in short: as §3
DU-145 [20] = assay: Antiproliferative activity in human DU145 cells at 10 uM after 24 hrs by XTT assay in the presence of Ac-LEHD-CMK; format: functional, cell-based; in short: as §2
DU-145 [21] = assay: Cell cycle arrest in human DU145 cells assessed as accumulation of cells at G2/M phase at 100 uM after 72 hrs using propidium iodide stain by flow cytometry; format: functional; in short: as §3
DU-145 [22] = assay: Cell cycle arrest in human DU145 cells assessed as accumulation of cells at S phase at 5 uM after 72 hrs using propidium iodide stain by flow cytometry; format: functional; in short: as §3

Compound: CCCCCCCCCCCCCCCCCCCCCCCC/C=C(/C(=O)OC)[C@@H](O)C(C)=O [SECOTENUIFOLIDE A]
- Activity (DU-145 [1]): Active
- EC50 (DU-145 [2]): < 7 µM
- IC50 (DU-145 [2]): 5.2 µM
- fold change (FC) (DU-145 [3]): 2.5
- Activity (DU-145 [4]): Active
- Activity (DU-145 [5]): inactive
- Activity (DU-145 [6]): Dose-dependent effect
- Activity (DU-145 [7]): Active
- Activity (DU-145 [8]): 36.97%
- Activity (DU-145 [9]): 10.04%
- Activity (DU-145 [10]): 3.31%
- Activity (DU-145 [11]): tde
- Activity (DU-145 [12]): 36.57%
- EC50 (LNCaP): < 7 µM
- IC50 (LNCaP): 6.76 µM
- Activity (DU-145 [13]): Active
- Activity (DU-145 [14]): 2.88%
- Activity (DU-145 [15]): Active
- Activity (DU-145 [16]): 33.68%
- Activity (DU-145 [17]): 44.45%
- Activity (DU-145 [18]): 19.02%
- Activity (DU-145 [19]): 3.8%
- Activity (DU-145 [20]): inactive
- Activity (DU-145 [21]): 30%
- Activity (DU-145 [22]): 4.05%
